Measured values reported in ChEMBL document CHEMBL1287641, “Synthesis, characterization and anti-microbial studies of some novel 2,4-disubstituted thiazoles” (2010).
≈ marks a conversion by molar mass, not a printed value. Calls of active or inactive are those of the source. The calls are words filed in the database; no cut-off is given here.

How the values were obtained:
Bacillus subtilis [1] = experiment: Antibacterial activity against Bacillus subtilis at 1.6125 to 50 ug/ml after 16 hrs by serial dilution method; type: functional, organism-based
How it was run: (§1)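 Broth tube serial dilution MIC. Test compounds were stocked at 1 mg/mL in DMF and twofold diluted in trypticase soya broth across six tubes. Each organism was grown 6 h at 37 °C, adjusted to […] (10⁸ cfu/mL) and diluted to 10⁵ cfu/mL; 1 mL was added per tube. Tubes were incubated 16 h at 37 °C. MIC was read as the concentration giving no visible growth. Inoculum and broth controls were included.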

Pseudomonas aeruginosa [2] = experiment: Antibacterial activity against Pseudomonas aeruginosa at 1.6125 to 50 ug/ml after 16 hrs by serial dilution method; type: functional, organism-based; how it was run: as §1
Escherichia coli [3] = experiment: Antibacterial activity against Escherichia coli after 16 hrs by serial dilution method; type: functional; how it was run: as §1
Staphylococcus aureus [4] = experiment: Antibacterial activity against Staphylococcus aureus after 16 hrs by serial dilution method; type: functional; how it was run: as §1
Pseudomonas aeruginosa [5] = experiment: Antibacterial activity against Pseudomonas aeruginosa after 16 hrs by serial dilution method; type: functional; how it was run: as §1
Bacillus subtilis [6] = experiment: Antibacterial activity against Bacillus subtilis after 16 hrs by serial dilution method; type: functional; how it was run: as §1
Escherichia coli [7] = experiment: Antibacterial activity against Escherichia coli at 1.6125 to 50 ug/ml after 16 hrs by serial dilution method; type: functional, organism-based; how it was run: as §1
Staphylococcus aureus [8] = experiment: Antibacterial activity against Staphylococcus aureus at 1.6125 to 50 ug/ml after 16 hrs by serial dilution method; type: functional, organism-based; how it was run: as §1

MIC (Escherichia coli [3])	MIC (Staphylococcus aureus [4])	MIC (Pseudomonas aeruginosa [5])	MIC (Bacillus subtilis [6])	SMILES	Activity (Bacillus subtilis [1])	Activity (Pseudomonas aeruginosa [2])	Activity (Escherichia coli [7])	Activity (Staphylococcus aureus [8])
50 mg/L (≈ 103 µM)	3.12 mg/L (≈ 6.47 µM)			Clc1ccc(-c2csc(N/N=C/c3c[nH]nc3-c3ccc(Cl)cc3Cl)n2)c(Cl)c1	inactive	inactive		
1.61 mg/L (≈ 3.3 µM)	3.12 mg/L (≈ 6.39 µM)	1.61 mg/L (≈ 3.3 µM)	1.61 mg/L (≈ 3.3 µM)	Clc1ccc(-c2csc(N/N=C/c3c[nH]nc3-c3cc(Cl)sc3Cl)n2)c(Cl)c1				
				CSc1ccc(-c2n[nH]cc2/C=N/Nc2nc(-c3cc4ccccc4oc3=O)cs2)cc1	inactive	inactive	inactive	inactive
3.12 mg/L (≈ 6.4 µM)	1.61 mg/L (≈ 3.3 µM)	1.61 mg/L (≈ 3.3 µM)	1.61 mg/L (≈ 3.3 µM)	O=c1oc2ccccc2cc1-c1csc(N/N=C/c2c[nH]nc2-c2cc(Cl)sc2Cl)n1				
				O=c1oc2ccc(Br)cc2cc1-c1csc(N/N=C/c2c[nH]nc2-c2ccc(-c3ccccc3)cc2)n1	inactive	inactive	inactive	inactive
				Clc1ccc(-c2csc(N/N=C/c3c[nH]nc3-c3ccc(-c4ccccc4)cc3)n2)c(Cl)c1	inactive	inactive	inactive	inactive
				CSc1ccc(-c2n[nH]cc2/C=N/Nc2nc(-c3cc4cc(Br)ccc4oc3=O)cs2)cc1	inactive	inactive	inactive	inactive
1.61 mg/L (≈ 2.87 µM)	3.12 mg/L (≈ 5.57 µM)	1.61 mg/L (≈ 2.87 µM)	3.12 mg/L (≈ 5.57 µM)	O=c1oc2ccc(Br)cc2cc1-c1csc(N/N=C/c2c[nH]nc2-c2ccc(Cl)cc2Cl)n1				
1.61 mg/L (≈ 3.34 µM)	3.12 mg/L (≈ 6.48 µM)	1.61 mg/L (≈ 3.34 µM)	1.61 mg/L (≈ 3.34 µM)	O=c1oc2ccccc2cc1-c1csc(N/N=C/c2c[nH]nc2-c2ccc(Cl)cc2Cl)n1				
50 mg/L (≈ 109 µM)		50 mg/L (≈ 109 µM)	50 mg/L (≈ 109 µM)	CSc1ccc(-c2n[nH]cc2/C=N/Nc2nc(-c3ccc(Cl)cc3Cl)cs2)cc1				inactive
				O=c1oc2ccccc2cc1-c1csc(N/N=C/c2c[nH]nc2-c2ccc(-c3ccccc3)cc2)n1	inactive	inactive	inactive	inactive
1.61 mg/L (≈ 2.84 µM)	1.61 mg/L (≈ 2.84 µM)	1.61 mg/L (≈ 2.84 µM)	1.61 mg/L (≈ 2.84 µM)	O=c1oc2ccc(Br)cc2cc1-c1csc(N/N=C/c2c[nH]nc2-c2cc(Cl)sc2Cl)n1				

SMILES	MIC (Escherichia coli [3])	MIC (Staphylococcus aureus [4])	MIC (Pseudomonas aeruginosa [5])	MIC (Bacillus subtilis [6])	Activity (Bacillus subtilis [1])	Activity (Pseudomonas aeruginosa [2])	Activity (Escherichia coli [7])	Activity (Staphylococcus aureus [8])
CO/N=C(\C(=O)N[C@@H]1C(=O)N2C(C(=O)O)=C(CSc3nc(=O)c(O)nn3C)CS[C@H]12)c1csc(N)n1 [CEFTRIAXONE]	1.61 mg/L (≈ 2.91 µM)	3.12 mg/L (≈ 5.63 µM)	1.61 mg/L (≈ 2.91 µM)	1.61 mg/L (≈ 2.91 µM)				
